Assay outcomes: PubChem, several laboratories
In the library only some 2.5% were active in any assay of this set; here they are far more common.
TRPC4 block – inhibitors of mouse TRPC4 channel; Q9QUQ5; HEK293 TRPC4beta/mu-opioid, DAMGO-evoked Fluo4 calcium flux; hits give low values; B-score at 10 µM; 0.39% of 300,000 active; AID 2247;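 active means B-score over 3 SD under the library average, no early fluorescence shift, positive overall ratio signal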
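test system = HEK293 cells with stable TRPC4beta plus mu-opioid receptor expression | detection = Fluo4 Ca2+ flux fluorescence | read-out = integrated fluorescence ratio relative to baseline, converted to per-well B score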
TRPC6 act – activators of mouse TRPC6 channel. AID 2550. HEK293-TRPC6 membrane potential dye fluorescence; hits give high values. Q61143. 0.13% of 310,000 active. B-score at 10 µM;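 active means B-score of the integrated fluorescence ratio above library mean plus 3 SD, and starting fluorescence ratio within library mean plus 5 SD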;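 further: higher score means more depolarization so channel activation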
Target sequence (Q61143 whole entry, looked up): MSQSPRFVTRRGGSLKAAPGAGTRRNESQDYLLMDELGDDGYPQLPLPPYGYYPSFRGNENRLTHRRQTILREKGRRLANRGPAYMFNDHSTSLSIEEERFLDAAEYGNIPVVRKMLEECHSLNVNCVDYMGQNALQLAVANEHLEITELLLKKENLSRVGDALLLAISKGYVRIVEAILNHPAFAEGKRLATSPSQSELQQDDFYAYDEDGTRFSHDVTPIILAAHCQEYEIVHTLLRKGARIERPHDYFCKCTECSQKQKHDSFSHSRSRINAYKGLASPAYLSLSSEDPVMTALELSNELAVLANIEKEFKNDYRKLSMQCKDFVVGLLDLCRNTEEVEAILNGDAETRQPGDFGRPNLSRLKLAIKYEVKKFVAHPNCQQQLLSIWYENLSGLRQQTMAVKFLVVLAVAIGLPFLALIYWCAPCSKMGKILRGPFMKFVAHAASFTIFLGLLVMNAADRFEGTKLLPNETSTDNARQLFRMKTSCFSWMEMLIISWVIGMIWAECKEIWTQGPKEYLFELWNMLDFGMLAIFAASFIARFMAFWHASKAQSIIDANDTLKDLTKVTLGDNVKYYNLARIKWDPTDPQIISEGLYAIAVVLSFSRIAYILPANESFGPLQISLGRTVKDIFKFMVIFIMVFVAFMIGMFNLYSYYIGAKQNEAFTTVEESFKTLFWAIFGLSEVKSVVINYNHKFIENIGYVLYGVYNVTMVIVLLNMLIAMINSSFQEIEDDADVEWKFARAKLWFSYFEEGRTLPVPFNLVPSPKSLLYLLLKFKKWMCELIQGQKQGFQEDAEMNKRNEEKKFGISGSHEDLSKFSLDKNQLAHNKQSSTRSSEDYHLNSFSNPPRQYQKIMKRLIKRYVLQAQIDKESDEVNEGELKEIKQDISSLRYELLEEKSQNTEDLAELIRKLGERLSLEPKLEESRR
TRPC4 PAM – allosteric potentiators of mouse TRPC4 channel. B-score at 10 µM. HEK293 TRPC4beta/mu-opioid, DAMGO EC20, Fluo-4 Ca2+ flux; hits give high values. 0.42% of 310,000 active. Q9QUQ5;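 active means B-score of calcium response area above 5 SD of library B-scores, with initial fluorescence ratio within 5 SD of library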;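 further: B-score of integrated fluorescence ratio over time as area under calcium response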
TRPC6 inh – mouse TRPC6 channel inhibition; AID 2553; HEK293-TRPC6, membrane potential dye, ACh-evoked depolarization; hits give low values; B-score at 10 µM; Q61143; 1.1% of 310,000 active;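 active means B-score under library mean minus 3 SD, initial fluorescence not abnormally high, positive integrated signal ratio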;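 further: B-score derived from integrated fluorescence ratio over the kinetic read; more negative B-score means stronger inhibition of depolarization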
Pemphigus Ab inh – human desmoglein-3 autoantibody binding inhibition. DSG3-coupled beads, scFv-anti-DSG3-GFP binding, flow cytometry; hits give low values. AID 588358. binding (percent of control), % at 10 µM. P32926. 0.48% of 310,000 active;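 active means binding more than 3 SD below its plate's average and above zero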;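 further: hits lower antibody fragment binding to DSG3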
TRPC4 act – opens the mouse TRPC4 cation channel; B-score at 10 µM; HEK293 TRPC4beta/mu-opioid, Fluo4 calcium fluorescence; hits give high values; Q9QUQ5; AID 2237; 0.49% of 310,000 active;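 active means B-score above 5 SD of library B-scores, and initial fluorescence ratio not above library mean plus 5 SD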;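 further: positive B-score marks a calcium rise read as TRPC4 activation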
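System – HEK293 cells stably co-expressing mouse TRPC4beta and mu-opioid receptor · Signal – Fluo4 calcium-sensitive dye fluorescence, kinetic, 1 Hz baseline · Benchmarks – buffer (low) and maximal DAMGO (high) · Read-out – B score of integrated fluorescence ratio per well · Incubation – dye loading 45 min room temperature, 110 s kinetic read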
* hit, by the source's call; i = inactive; · = no result given; ! = a repeat was not active.

SMILES | TRPC4 block | TRPC6 act | TRPC4 PAM | TRPC6 inh | Pemphigus Ab inh | TRPC4 act
CN(C)C(CNS(=O)(=O)c1ccc(F)cc1)c1cccnc1 (configuration not stated) | i | i | i | i | 94 | i
Fc1ccc(-c2[nH]ncc2CN2CCN(c3ccc(F)cc3)CC2)cc1 | i | i | 12* | i | · | i
Cc1cc(S(=O)(=O)Nc2ccc(C(=O)NCC(c3ccco3)N3CCCCC3)cc2)ccc1F (configuration not stated) | i | i | i | i | 101 | i
COC(=O)NCC(c1ccc2c(c1)OCO2)N1CCN(c2ccc(OC)cc2)CC1 (configuration not stated) | i | i | i | i | · | 67*
CCCOC(=O)C1=C(C)NC(=O)NC1c1cccc2ccccc12 (configuration not stated) | i | i | i | i | 2.5* | i
CCCc1cc(=O)oc2cc(OCC(=O)NCC(O)c3ccccc3)ccc12 (configuration not stated) | i | i | i | i | 0.7* | i
COC(=O)COc1coc(CN2CCN(c3cccc(Cl)c3)CC2)cc1=O | i | i | i | i | 109 | i
CCc1ccccc1NC(=O)NC1CCCCCCC1 | i | i | i | i | 117 | i
COC(=O)C1N[C@@H]([C@@H](NC(=O)COc2ccccc2)C(=O)NCc2ccc(OC)cc2)SC1(C)C (some centres not stated) | i | i | i | i | 104 | i
CN(C)CCNc1c2c(nc3nnnn13)CCCC2 | i | i | i | i | 117 | 44*
CC(=O)Nc1ccc(NC(=O)CSc2ccc3nnc(-c4cccnc4)n3n2)cc1 | i | i | i | i | 112 | i
O=C(CCC(=O)c1ccccc1)Nc1ccccc1 | i | i | i | i | 80* | i
CSCCC(NC(=O)c1ccccc1)C(=O)Nc1ccc(NC(C)=O)cc1 (configuration not stated) | i | i | i | -5.2* | · | i
O=C(Nc1ccc2c(c1)C(=O)N(c1ccccc1)C2=O)c1cccs1 | i | i | i | i | 87* | i
CC(=O)C1=C(C)NC(C)=C(C(C)=O)C1c1ccccc1 | i | i | i | i | · | i
COc1ccc(Cn2nnnc2C(c2cc3cc(C)ccc3[nH]c2=O)N2CCN(C)CC2)cc1 (configuration not stated) | -7* | i | i | i | 110 | i
CCCOc1ccc(C(=O)N/N=C/c2c[nH]c3ccc(Br)cc23)cc1 | i | i | i | i | 103 | i
CC(=O)c1c(Cl)nc2ccc(Br)cc2c1-c1ccccc1 | i | i | i | i | 108 | i
Cc1cc(NCc2ccccc2)nc2ccccc12 | -7* | i | i | i | 104 | 51*
O=C(CCSc1ccc(F)cc1)NNC(=O)c1ccccc1Cl | · | · | · | · | 105 | ·
Cc1ccc(S(=O)(=O)N2CCN(C(=O)CN3C(=O)NC4(CCCC4)C3=O)CC2)c(C)c1 | i | i | i | i | 93 | i
O=C(/C=C/c1cccs1)NC(=S)NNC(=O)c1ccccc1O | i | i | i | i | 102 | 47*
CC1=C(C(=O)OCCBr)C(c2cccc3ccccc23)NC(=O)N1 (configuration not stated) | i | i | i | i | 88 | i
O=C(O)CCc1cc(I)c(Oc2ccc(O)c(I)c2)c(I)c1 | i | i | i | i | · | 59*
CCC(=O)NC(=S)NNC(=O)c1ccc(O)cc1 | i | i | i | i | 109 | i
SMILES | TRPC4 block | TRPC6 act | TRPC4 PAM | TRPC6 inh | Pemphigus Ab inh | TRPC4 act
Cc1ccc(Cl)cc1N1CCN(Cc2nc3c(c(=O)[nH]c(=O)n3C)n2Cc2ccccc2F)CC1 | i | i | 26* | i | 99 | i
CC(=O)c1cccc(NC(=O)Cn2cnc(S(=O)(=O)N3CCC(C)CC3)c2)c1 | i | i | i | i | 82* | i
CCCn1c(=O)c2sccc2n2c(CCCC(=O)NC3CCN(Cc4ccccc4)CC3)nnc12 | i | i | 16* | i | 103 | i
CC(C)c1ccc(NC(=S)N(C)CCc2ccccn2)cc1 | i | i | i | i | 117 | 107*
O=C(CN1CCCC1=O)NC1C2CC3CC(C2)CC1C3 (configuration not stated) | i | i | i | i | 106 | i
Cc1cc(-c2cccc([N+](=O)[O-])c2)nc2ccc3ccccc3c12 | i | i | i | i | -1.4* | i
Cc1ccc(NC(=O)NCC(c2ccccc2)N(C)C)cc1 (configuration not stated) | i | i | i | i | 113 | 46*
COc1ccc(C(=O)/C=C/Nc2ccc(S(=O)(=O)Nc3onc(C)c3C)cc2)cc1 | i | i | i | i | 101 | i
COc1ccc(Nc2c([N+](=O)[O-])ccc3c2=NC2(CCCCC2)N=3)cc1 | i | i | i | i | 101 | i
COc1cccc(N(C(=O)c2snc(C(N)=O)c2N)C(C(=O)NCC2CCCO2)c2ccc3ncccc3c2)c1 (configuration not stated) | -6* | i | i | i | 119 | i
CCc1cccc(OCC(=O)Nc2c[nH]c(=O)[nH]c2=O)c1 | i | i | i | i | 99 | i
CCCc1c(C(=O)N/N=C/c2ccco2)nnn1-c1nonc1N | i | i | i | i | 101 | i
C1=C(c2ccccc2)Nc2ncnn2C1c1ccccc1 (configuration not stated) | i | i | i | i | 69* | i
CC(NC(=O)C1CC1)C(c1cccs1)N1CCOCC1 (configuration not stated) | i | i | i | i | 101 | i
CCCC(O)(c1ccc(Cl)cc1)C(CN1CCOCC1)c1ccccc1 (configuration not stated) | -5* | i | i | i | 105 | i
CCOC(=O)C1(CC2CC2)CCN(Cc2cnc(-c3ccccc3C)nc2)CC1 | i | i | i | i | 101 | 118*
N=c1c(C(=O)NCc2ccc3c(c2)OCO3)cc2c(=O)n3ccccc3nc2n1CC1CCCO1 (configuration not stated) | i | i | i | i | 97 | i
COc1ccc(N(CC(=O)Nc2ccccc2C)S(=O)(=O)c2c(C)[nH]c(=O)[nH]c2=O)cc1 | i | i | i | i | 88 | i
COc1ccccc1N1CCN(c2ncc(C(=O)N3CCN(c4cccc(Cl)c4)CC3)c3ccccc23)CC1 | i | i | 21* | i | · | i
CC(COc1ccccc1Cc1ccccc1)N1CCCCC1 (configuration not stated) | i | 12* | i | i | · | 67*
CCCn1c(=O)c2ccccc2n2c(SCCOc3ccccc3)nnc12 | -7* | i | i | i | 103 | i
